Experimental data gathered from unrelated publications.
Target: Casein kinase I isoform gamma-3 (CSNK1G3, Homo sapiens, UniProt Q9Y6M4)

C[C@@H]1CCN(c2nccc(-c3cnn4ncccc34)n2)C1
remaining binding (binding; 1 µM): 65%

COc1cnc(Nc2cccc(S(N)(=O)=O)c2)nc1N1CCN(c2ccccc2)CC1
remaining binding (binding, competition with immobilised ligand; 1 µM): 100%

FC(F)(F)Oc1cccc(-c2cnc3ccc(-c4ccncc4)nn23)c1
remaining binding (cell-free assay, competition with immobilised ligand; 5 µM): 84%

O=C(NCCCN1CCOCC1)c1ccc(Nc2nccc(-c3cc4ccccc4s3)n2)cc1
remaining binding (binding, competition with immobilised ligand; 1 µM): 88%

c1cnn2ncc(-c3ccnc(N4CCC45COC5)n3)c2c1
remaining binding (binding; 1 µM): 100%

c1cncc(-c2cccc(Nc3nccc(NC4CCCCC4)n3)c2)c1
remaining binding (binding, competition with immobilised ligand; 10 µM): 100%

CN(C)c1nccc(-c2cnn3ncccc23)n1
remaining binding (binding; 1 µM): 82%

O=C(NCC1CCOCC1)c1n[nH]cc1NC(=O)c1c(F)cccc1F
remaining binding (binding, competition with immobilised ligand; 1 µM): 78%

CCOCCn1cc(C(=O)Nc2ccc(-n3nc(-c4cccnc4)cc3C(F)(F)F)cn2)ccc1=O
remaining binding (cell-free assay, competition with immobilised ligand; 1 µM): 100%

O=C(c1ccc(Nc2ncc(Cl)c(-c3ccc(Cl)s3)n2)cc1)N1CCC(N2CCCC2)CC1
remaining binding (binding, competition with immobilised ligand; 1 µM): 100%

CC(=O)N1CCC(c2ccc(C(=O)NC3=NCCN3)cc2C(F)(F)F)CC1
remaining binding (cell-free assay, competition with immobilised ligand; 1 µM): 100%

CN(CCCC(F)(F)F)c1nccc(-c2cnn3ncccc23)n1
remaining binding (binding; 1 µM): 100%

CS(=O)(=O)N1CCCC(NC(=O)[C@H](CCC2CCCCC2)NC(=O)c2ccc(CNc3ncnc4c3nnn4-c3ccccc3)cc2)C1 (some centres unmarked)
remaining binding (cell-free assay, competition with immobilised ligand; 0.1 µM): 100%

CCN1CCN(Cc2ccc(C(=O)Nc3ccc(C)c(Oc4ccc5c(c4)CC(=O)N5)c3)cc2C(F)(F)F)CC1
remaining binding (binding, competition with immobilised ligand; 1 µM): 100%

Cc1nc(N2CC[C@@H](O)C2)ncc1-c1cc(C(F)(F)F)cc2[nH]ncc12
remaining binding (cell-free assay, competition with immobilised ligand; 1 µM): 74%

N[C@@H]1CCN(c2nccc(-c3cnn4ncccc34)n2)C1
remaining binding (binding; 1 µM): 100%

Cc1c(C(=O)O)cc(-c2ccc(C3CCNCC3)cc2)c2ccc(-c3ccc(C(F)(F)F)cc3)cc12
remaining binding (cell-free assay, competition with immobilised ligand; 1 µM): 100%

O=C(c1ccc(Nc2ncc(Cl)c(-c3cc4ccccc4s3)n2)cc1)N1CCC(N2CCCC2)CC1
remaining binding (binding, competition with immobilised ligand; 1 µM): 100%

Cc1cnn2ncc(-c3ccnc(N(C)C)n3)c2c1
remaining binding (binding; 1 µM): 82%

N#Cc1ccc(Nc2ccc3[nH]c(=O)[nH]c3c2)c(Cl)c1
remaining binding (cell-free assay, competition with immobilised ligand; 1 µM): 99%
